Many of the other results were omitted from the sample, so hits are more common in it than they were.
bCat KO growth: beta-catenin-lacking colon tumor cell growth suppression | HCT116 beta-catenin knockout viability, CellTiter-Glo, 60 h; hits give low values | viability, % at 10 µM | AID 818 | hit rate 1.5% among 140,000;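 active means viability at or under a set limit, the compound median less 4 SD, cut at about 6% in these data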;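 further: 0% = Hyamine 1622 control at 20 µM and 100% = untreated cell control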
HUVEC inhibit: inhibitors of human endothelial cell proliferation; HUVEC proliferation, CellTiter-Glo luminescence, 72 h; hits give low values; viability, % at 10 µM (by protocol); hit rate 1.1% among 86,000; AID 648;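 active means viability at or below 30%; inactive means viability above 30%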;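 further: 100% = median luminescence of DMSO-only cell control wells on each plate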
Phagocyt inh: blocks phagocytosis by macrophages | J774A.1 macrophage IgG-bead phagocytosis, imaging | inhibition, % at 5 µM | hit rate 0.07% among 110,000 | AID 1029;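 active means inhibition above the mean of the plate negative controls plus 5 SD, cut at about 13% in these data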;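 further: phagocytic index as fraction of beads internalized from green versus red external bead signal; plate controls were DMSO negative control for no effect and cytochalasin-D positive control for full effect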
H69AR growth 86K: growth inhibitors of human H69AR lung tumor cells; H69AR lung tumor viability, ATP luminescence, 72 h; hits give low values; hit rate 6% among 85,000; viability, % at 10 µM;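 active means viability at or below 40%; inactive means viability above 40%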;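 further: multidrug resistant small cell line overexpressing MRP-1 efflux transporter; 100% = mean luminescence of untreated control wells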
Fibroblast inh: blocks proliferation of human lung fibroblasts; LL 47 human lung fibroblast viability, ATP luminescence; hits give low values; viability, % at 10 µM; hit rate 1.1% among 85,000; AID 719;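 active means viability at or below 50% in the single dose screen; inactive means viability above 50%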;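 further: compound exposure lasted 72 h before the ATP readout; 100% = median luminescence of untreated cell-only wells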
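Times – overnight cell rest, 72 h compound treatment at 37 °C · Test system – human lung fibroblast line LL 47, low passage · Amount – 1,150 cells in each well · Controls – cell-only wells, no compound · Doses – 0.1% DMSO in all compound wells · Measured by – CellTiter-Glo luminescence · Buffer or medium – IMEM plus 15% FBS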
PTEN del growth: PTEN-deleted cell growth suppression; HCT116 PTEN-null viability, CellTiter-Glo, 60 h; hits give low values; viability, % at 10 µM; hit rate 1.2% among 140,000;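 active means viability at or below a set limit, 4 SD under the median of all tested compounds, cut at about 3.7% in these data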;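 further: PTEN knockout HCT116 line with beta catenin targeted HCT116 as companion control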
* marks the source's active call; other numbers are inactive results.

`O=S(=O)(Cc1ccccc1)c1cnc2ccccc2n1` gave bCat KO growth 24, HUVEC inhibit 93, H69AR growth 86K 7.1*, Fibroblast inh 92 and PTEN del growth 12.
`CC(C)(C)c1cc(S(=O)(=O)CCc2ccccn2)cc(C(C)(C)C)c1F` gave bCat KO growth 75, HUVEC inhibit 103, Phagocyt inh 153*, H69AR growth 86K 41 and Fibroblast inh 93.
Cc1cc(C)n(-c2nc(NCCCO)c3c4c(sc3n2)CCCC4)n1 was read as bCat KO growth 12, HUVEC inhibit 17*, Phagocyt inh 0, H69AR growth 86K 4.9*, Fibroblast inh 79 and PTEN del growth 13.
For N#Cc1cc(Oc2cccc3cccnc23)c(-n2nnc3ccccc32)cc1C#N the results were bCat KO growth 13, HUVEC inhibit 72, Phagocyt inh 1, H69AR growth 86K 18*, Fibroblast inh 84 and PTEN del growth 22.
Screening CC(Oc1ccccc1)C(=O)Nc1nc2c(s1)C(=O)CC(C)(C)C2 (centres undefined) returned bCat KO growth 87, HUVEC inhibit 108, H69AR growth 86K 95, Fibroblast inh 98 and PTEN del growth 100.
For Cn1c(C(=O)NCCCN2CCN(c3ccccc3F)CC2)cc2c(=O)n(C)c3ccccc3c21 the results were bCat KO growth 1.7*, HUVEC inhibit 42, Phagocyt inh 0, H69AR growth 86K 28*, Fibroblast inh 43* and PTEN del growth 4.
For CC1(CC(=O)O)SC(=O)NC1=O (centres undefined) the results were bCat KO growth 118, HUVEC inhibit 103, H69AR growth 86K 91, Fibroblast inh 109 and PTEN del growth 99.
For C=CCn1c(-c2cccc(OC)c2)n[nH]c1=S the results were bCat KO growth 94, Phagocyt inh -1 and PTEN del growth 87.
Screening CCN1CCCC1CNC(=O)c1cc2c(-c3ccc(Cl)cc3)nn(C)c2s1 (centres undefined) returned bCat KO growth 3.2*, HUVEC inhibit 1.7*, H69AR growth 86K 2.1*, Fibroblast inh 11* and PTEN del growth 6.
O=C1[C@@H]2Cc3c([nH]c4ccccc34)[C@@H](c3ccccc3)N2C(=O)[C@@H]2Cc3c([nH]c4ccccc34)[C@@H](c3ccccc3)N12 was read as bCat KO growth 1.4* and PTEN del growth 1.5*.
For N#Cc1c(NC(=O)CSc2nnc(-c3ccncc3)n2CC2CCCO2)sc2c1CCCC2 (centres undefined) the results were bCat KO growth 95, HUVEC inhibit 92, Phagocyt inh -1, Fibroblast inh 90 and PTEN del growth 91.
Cc1cccc(N2CCN(C(=O)COc3cc(=O)n(C)c4ccccc34)CC2)c1C was read as bCat KO growth 81, HUVEC inhibit 82, H69AR growth 86K 78, Fibroblast inh 98 and PTEN del growth 72.
`Cc1nc(N2CCN(C)CC2)c2c(C)c(C(=O)Nc3ccc(C)c(F)c3)sc2n1` gave bCat KO growth 11, HUVEC inhibit 3.7*, Phagocyt inh -1, H69AR growth 86K 49, Fibroblast inh 43* and PTEN del growth 10.
`O=S(=O)(c1ccc(Cl)cc1)c1snnc1-c1ccccc1` gave bCat KO growth 2.8*, HUVEC inhibit 7.5*, Phagocyt inh -1, H69AR growth 86K 1.9*, Fibroblast inh 6.5* and PTEN del growth 1.8*.
`COc1ccc(Cl)cc1S(=O)(=O)Oc1ccc(NC(C)=O)cc1` gave bCat KO growth 82, HUVEC inhibit 85, H69AR growth 86K 81, Fibroblast inh 107 and PTEN del growth 88.
Screening CC(C)(C)N(NC(=O)Nc1ccc(Cl)c(Cl)c1)C(=O)c1ccccc1 returned bCat KO growth 9 and PTEN del growth 3.4*.
Cn1c(=O)c2c(-c3ccccc3)n(-c3ccccc3O)cc2n(C)c1=O was read as bCat KO growth 96, HUVEC inhibit 105, Phagocyt inh -3, H69AR growth 86K 98, Fibroblast inh 101 and PTEN del growth 100.
COc1ccccc1C(=O)N1CCCC(c2nc(-c3cc(OC)c(OC)c(OC)c3)no2)C1 (centres undefined) was read as bCat KO growth 94, HUVEC inhibit 91, Phagocyt inh 0, H69AR growth 86K 61, Fibroblast inh 96 and PTEN del growth 91.
`CCOc1ccc2nc(NC(=O)CSc3ccc(Cl)cc3)sc2c1` gave bCat KO growth 99, HUVEC inhibit 97, Phagocyt inh 2, H69AR growth 86K 75, Fibroblast inh 106 and PTEN del growth 86.
`CCCCCCN=CC1=C(O)C(C(=O)OC)C(C)(C)CC1=O` (centres undefined) gave bCat KO growth 100, HUVEC inhibit 102, Phagocyt inh 0, H69AR growth 86K 97, Fibroblast inh 101 and PTEN del growth 102.

Assay outcomes (PubChem)
